Experimental data from PubChem BioAssay AID602158 (Broad Institute, 2011).
Results filed as inconclusive are left out. Active and inactive are the calls of the source.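 Rule for the calls: active = half-maximal potency at or below twice the top valid dose in every separate test run, with falling signal; inconclusive = runs disagree, or flat 30 to 70% inhibition, or poor fit; inactive = inactive in every run, including rising signal.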

What follows are compounds tested against Serine/threonine-protein kinase 33 (Homo sapiens) (UniProt Q9BYT3) (assay: inhibition of purified STK33 phosphorylating MBP – biochemical, ADP-Glo luminescence, dry powder, set 3, dose response (AID 602158)). Details: purified STK33, MBP phosphorylation.
Serine/threonine-protein kinase 33 (Homo sapiens), sequence (Q9BYT3 whole entry, looked up): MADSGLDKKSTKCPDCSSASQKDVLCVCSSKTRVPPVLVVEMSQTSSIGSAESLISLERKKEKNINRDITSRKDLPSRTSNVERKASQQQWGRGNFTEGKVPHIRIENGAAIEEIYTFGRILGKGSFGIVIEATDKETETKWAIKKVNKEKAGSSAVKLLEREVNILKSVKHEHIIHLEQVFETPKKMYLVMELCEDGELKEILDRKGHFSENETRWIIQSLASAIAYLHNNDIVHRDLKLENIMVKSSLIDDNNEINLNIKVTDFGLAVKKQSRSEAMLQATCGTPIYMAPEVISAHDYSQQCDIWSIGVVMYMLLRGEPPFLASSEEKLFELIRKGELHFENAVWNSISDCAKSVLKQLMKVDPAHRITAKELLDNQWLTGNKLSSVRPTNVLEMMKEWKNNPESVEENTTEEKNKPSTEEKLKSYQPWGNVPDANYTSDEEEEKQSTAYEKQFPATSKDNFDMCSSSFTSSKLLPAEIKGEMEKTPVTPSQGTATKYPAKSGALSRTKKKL
Procedure, shortened: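 System: purified STK33 kinase enzyme / Medium: MOPS-based assay buffer, pH 7.0, with BSA and BME / Also added: MBP substrate, ATP at Km / Schedule: 15 min RT preincubation, 60 min reaction / Detection: ADP-Glo luminescence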
O=c1[nH]c2ccccc2nc1-c1ccccc1NS(=O)(=O)c1ccccc1 showed an AC50 of 7.25 µM.
With O=c1[nH]c2ccccc2nc1-c1ccccc1NCc1ccccn1 the AC50 was 1.54 µM.
With O=C(Nc1ccccc1-c1nc2ccccc2[nH]c1=O)c1ccccc1 the AC50 was 0.165 µM.
With COc1cccc(C(=O)Nc2ccccc2-c2nc3ccccc3[nH]c2=O)c1 the AC50 was 2.24 µM.
For O=C(Nc1ccccc1-c1nc2ccccc2[nH]c1=O)c1ccc(Cl)s1, the AC50 was 0.38 µM.
For Cc1cccc(C(=O)Nc2ccccc2-c2nc3ccccc3[nH]c2=O)c1, the AC50 was 1.55 µM.
O=C(Nc1ccccc1-c1nc2ccccc2[nH]c1=O)c1nccs1 showed an AC50 of 0.522 µM.
Work on O=C(Nc1ccccc1-c1nc2ccccc2[nH]c1=O)c1ccc(Cl)cc1 yielded an AC50 of 0.297 µM.
Cc1ccc(C(=O)Nc2ccccc2-c2nc3ccccc3[nH]c2=O)cc1 showed an AC50 of 0.763 µM.
O=C(Nc1ccccc1-c1nc2ccccc2[nH]c1=O)c1ccccc1F showed an AC50 of 4.86 µM.

Same assay, conditions: purified STK33, MBP phosphorylation, at 10 µM (top of the series)
O=c1[nH]c2ccccc2nc1-c1ccccc1NCc1ccccc1 was tested, and the “activity change, negative = inhibition” value was “inactive”.
With O=c1[nH]c2ccccc2nc1-c1ccccc1NCc1cccnc1 the “activity change, negative = inhibition” value was “inactive”.
O=c1[nH]c2ccccc2nc1-c1ccccc1NS(=O)(=O)c1cccs1 was tested, and the “activity change, negative = inhibition” value was “inactive”.
For CC(C)C(=O)Nc1ccccc1-c1nc2ccccc2[nH]c1=O, the “activity change, negative = inhibition” value was “inactive”.
With O=C(Nc1ccccc1-c1nc2ccccc2[nH]c1=O)C1CCCC1 the “activity change, negative = inhibition” value was “inactive”.
COc1ccccc1C(=O)Nc1ccccc1-c1nc2ccccc2[nH]c1=O was tested, and the “activity change, negative = inhibition” value was “inactive”.
O=c1[nH]c2ccccc2nc1-c1ccccc1NS(=O)(=O)c1cccnc1 was tested, and the “activity change, negative = inhibition” value was “inactive”.
O=c1[nH]c2ccccc2nc1-c1ccccc1NCC1CC1 was tested, and the “activity change, negative = inhibition” value was “inactive”.
With O=C(Nc1ccccc1-c1nc2ccccc2[nH]c1=O)c1cc2ccccc2s1 the “activity change, negative = inhibition” value was “inactive”.
In the case of O=C(Nc1ccccc1-c1nc2cc3ccccc3cc2[nH]c1=O)c1cccs1, the “activity change, negative = inhibition” value is reported as “inactive”.
In the case of O=C(Nc1ccccc1-c1nc2ccccc2[nH]c1=O)C1CC1, the “activity change, negative = inhibition” value is reported as “inactive”.
With Cc1ccccc1C(=O)Nc1ccccc1-c1nc2ccccc2[nH]c1=O the “activity change, negative = inhibition” value was “inactive”.
O=C(Nc1ccccc1-c1nc2ccccc2[nH]c1=O)c1ccccc1Cl was tested, and the “activity change, negative = inhibition” value was “inactive”.
In the case of O=c1[nH]c2ccccc2nc1-c1ccccc1NCc1ccc(F)cc1, the “activity change, negative = inhibition” value is reported as “inactive”.
